Paper PMC11061834 (Journal of Natural Products, 2024)

What was measured:
[1] = test system: 3T3-L1 cells; experiment: Cell viability / cytotoxicity, CCK-8 assay; type: cell-based; conditions: CCK-8, 48 h
Method in brief: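 3T3-L1 preadipocytes were seeded at 1 × 10^3 cells per well and incubated for 12 h. They were then exposed to varying concentrations of test compound for 48 h. Viability was measured with the CCK-8 kit following the manufacturer's guidelines, reading optical density at 450 nm. Data are means ± SD from triplicate experiments (n = 3), compared by Student's t test at P ≤ 0.05.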

[2] = cited from earlier work
[3] = test system: PPARγ; conditions: cited from earlier work

With C=C(c1ccc(O)c(Oc2cc3c(cc2OC)CCN(C)[C@@H]3Cc2ccc(OC)cc2)c1)[C@H]1c2cc(O)c(OC)cc2CCN1C [Compound 5, 1R,1′S-neoisoliensinine A] the maximum noncytotoxic concentration [1] was 5 µM.

In the case of C=C(c1ccc(O)c(Oc2cc3c(cc2OC)CCN(C)[C@@H]3Cc2ccc(OC)cc2)c1)[C@@H]1c2cc(O)c(OC)cc2CCN1C [Compound 4, 1R,1′R-neoisoliensinine A], the maximum noncytotoxic concentration [1] is reported as 10 µM.

C=C(c1ccc(O)c(Oc2cc3c(cc2OC)CCN(C)[C@@H]3Cc2ccc(OC)cc2)c1)[C@@H]1c2cc(OC)c(OC)cc2CCN1C [Compound 2, 1R,1′R-neoneferine A] gave a maximum noncytotoxic concentration [1] of 15 µM.

For C=C(c1ccc(O)c(Oc2cc3c(cc2OC)CCN(C)[C@@H]3Cc2ccc(OC)cc2)c1)[C@H]1c2cc(OC)c(OC)cc2CCN1C [Compound 3, 1R,1′S-neoneferine A], the maximum noncytotoxic concentration [1] was 5 µM.

Work on COc1ccc(C[C@@H]2c3cc(Oc4cc(C[C@H]5c6cc(OC)c(OC)cc6CCN5C)ccc4O)c(OC)cc3CCN2C)cc1 [Compound 8, 1′-epi-neferine] yielded a maximum noncytotoxic concentration [1] of 5 µM.

In the case of COc1ccc(C[C@@H]2c3cc(Oc4cc(C[C@@H]5c6cc(OC)c(OC)cc6CCN5C)ccc4O)c(OC)cc3CCN2C)cc1 [Compound 7, neferine], the “antiadipogenic activity (in words)” value [2] is given as “antiadipogenic activity”, the “PPARγ inhibitory effect (in words)” value [3] is given as “PPARγ inhibitory effect” and the maximum noncytotoxic concentration [1] is given as 10 µM.
